According to ChEMBL document CHEMBL1268838, “The synthesis and biologic evaluation of anti-platelet and cytotoxic β-nitrostyrenes” (Bioorg Med Chem, 2010):
pIC50: −log10 of the molar value.

What was measured:
[1] = Antiaggregatory activity in human platelets assessed as inhibition of collagen-induced platelet aggregation preincubated for 3 mins before collagen challenge by turbidimetry analysis; assay type: functional, cell-based
Procedure, shortened: (§1)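 Washed platelets from ACD-anticoagulated blood of drug-free healthy volunteers, resuspended at 3 × 10⁸/ml in Tyrode's solution with Ca²⁺ 2 mM, glucose 11.1 mM and BSA 3.5 mg/ml. Platelets were stirred at 1200 rpm and 37 °C for 3 min with DMSO (0.5%, vehicle) or compound, then the inducer was added. Aggregation was read by light-transmission aggregometry. IC50 is the mean of two independent experiments (TPA lines n = 3).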

[2] = Antiaggregatory activity in human platelets assessed as inhibition of thrombin-induced platelet aggregation preincubated for 3 mins before thrombin challenge by turbidimetry analysis; assay type: functional, cell-based; procedure, shortened: as §1
MDA-MB-231 [3] = experiment: Cytotoxicity against human MDA-MB-231 cells after 72 hrs by MTT assay; assay type: functional, cell-based; conditions: MDA-MB-231, 72 h
Procedure, shortened: (§2)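 MDA-MB-231 breast cancer or HBL-100 non-malignant breast epithelial cells: freshly trypsinized cells seeded at 8000 per well, with compound added from DMSO-diluted stock. After 72 h, attached cells were given MTT (0.5 mg/mL, 1 h) and solubilized in DMSO.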

MDA-MB-231 [4] = experiment: Cytotoxicity against human MDA-MB-231 cells at 20 uM after 72 hrs by MTT assay; assay type: functional; conditions: MDA-MB-231, 72 h
HBL-100 [5] = experiment: Cytotoxicity against human HBL100 cells after 72 hrs by MTT assay; assay type: functional, cell-based; conditions: HBL-100, 72 h; procedure, shortened: as §2
HBL-100 [6] = experiment: Cytotoxicity against human HBL100 cells at 20 uM after 72 hrs by MTT assay; assay type: functional; conditions: HBL-100, 72 h
[7] = Antiaggregatory activity in human platelets assessed as inhibition of A23187-induced platelet aggregation preincubated for 3 mins before A23187 challenge by turbidimetry analysis; assay type: functional, cell-based; procedure, shortened: as §1
[8] = Antiaggregatory activity in human platelets assessed as inhibition of TPA-induced platelet aggregation preincubated for 3 mins before TPA challenge by turbidimetry analysis; assay type: functional, cell-based; procedure, shortened: as §1
[9] = system: Integrin alpha-IIb/beta-3 (Homo sapiens); experiment: Inhibition of glycoprotein 2b/3a activation in human platelets assessed as inhibition of thrombin-induced PAC-1 binding preincubated for 3 mins before thrombin challenge after 15 mins by flow cytometry; conditions: 0.25 h

Structure (SMILES) | pIC50 [1] | pIC50 [2] | pIC50 (MDA-MB-231 [3]) | inhibition at 20 µM (MDA-MB-231 [4]) | pIC50 (HBL-100 [5]) | inhibition at 20 µM (HBL-100 [6]) | pIC50 [7] | pIC50 [8] | Activity [9]
COc1cc(/C=C/[N+](=O)[O-])ccc1OC(=O)c1ccc(C(C)(C)C)cc1 | 6.22 | 6.22 | < 4.70 | 2.5% | < 4.70 | -2.1% | 5.96 | 5.46 | Dose-dependent effect
COc1cc(/C=C/[N+](=O)[O-])ccc1OC(=O)c1cccc(Cl)c1Cl | 6.22 | 6.15 | < 4.70 | -4.9% | < 4.70 | 11.5% | 5.48 | 5.28 | Dose-dependent effect
